According to ChEMBL document CHEMBL1126793, “Effect of trifluoromethyl and other substituents on activity of xanthines at adenosine receptors” (J Med Chem, 1993):
pKi: −log10 of the molar value.

Assays:
[1] = target: Adenosine receptor A2a (Rattus norvegicus) (UniProt P30543); assay: Inhibition of [3H]-CGS- 21680 binding to Adenosine A2A receptor in rat brain membranes at […]; assay type: cell membranes
Summary of the method: (§1)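 Rat striatal membranes incubated with 4 nM [3H]CGS 21680 as the A2a radioligand. Nonspecific binding was defined with 20 μM 2-chloroadenosine. The value is percent inhibition of specific binding at the highest concentration tested, which was sometimes limited by solubility.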

Adenosine receptor A1 = target: T1, Adenosine receptor A1 (Rattus norvegicus, UniProt P25099); assay: Binding affinity for adenosine A1 receptor from rat brain membranes using [3H]PIA as radioligand
T1 sequence (P25099 whole entry): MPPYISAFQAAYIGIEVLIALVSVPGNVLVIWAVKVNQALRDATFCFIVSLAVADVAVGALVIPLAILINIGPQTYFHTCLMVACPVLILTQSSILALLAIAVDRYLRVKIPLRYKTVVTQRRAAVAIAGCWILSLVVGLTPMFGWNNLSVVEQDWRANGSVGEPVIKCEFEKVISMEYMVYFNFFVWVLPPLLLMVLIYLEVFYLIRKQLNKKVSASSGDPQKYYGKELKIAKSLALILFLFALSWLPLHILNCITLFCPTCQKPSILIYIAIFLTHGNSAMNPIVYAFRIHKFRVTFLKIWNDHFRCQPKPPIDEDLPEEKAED

Adenosine receptor A2a = Adenosine receptor A2a (Rattus norvegicus, UniProt P30543); assay: Binding affinity for adenosine A2A receptor from rat brain membranes using [3H]CGS-21680
Chain of Adenosine receptor A2a (P30543 whole entry): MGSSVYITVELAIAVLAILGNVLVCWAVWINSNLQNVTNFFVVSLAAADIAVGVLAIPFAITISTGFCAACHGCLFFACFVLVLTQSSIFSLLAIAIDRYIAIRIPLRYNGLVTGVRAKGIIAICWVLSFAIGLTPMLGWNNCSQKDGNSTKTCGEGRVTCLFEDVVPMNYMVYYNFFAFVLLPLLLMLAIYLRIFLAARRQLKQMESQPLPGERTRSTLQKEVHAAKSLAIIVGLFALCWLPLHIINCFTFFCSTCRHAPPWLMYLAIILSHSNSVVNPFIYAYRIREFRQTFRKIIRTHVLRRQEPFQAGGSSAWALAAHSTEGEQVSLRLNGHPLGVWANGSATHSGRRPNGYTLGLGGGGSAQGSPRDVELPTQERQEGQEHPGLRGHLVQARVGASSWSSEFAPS

[2] = target: T2, Adenosine receptor A1 (Rattus norvegicus) (UniProt P25099); assay: Inhibition of [3H]PIA binding to Adenosine A1 receptor in rat brain membranes at 100 uM; assay type: cell membranes; conditions: 250 uM, in the assay text read “250 uM” for “100 uM”
T2 sequence (whole entry): T1 sequence (P25099 whole entry)
Summary of the method: (§2)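 Rat brain membranes labelled with 1 nM [3H]-N6-[(R)-phenylisopropyl]adenosine for A1 sites. Nonspecific binding was defined with 10 μM 2-chloroadenosine. The value is percent inhibition of specific binding at the highest concentration tested, which was sometimes limited by solubility.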

[3] = target: Adenosine receptor A2a (Rattus norvegicus) (UniProt P30543); assay: Inhibition of [3H]-CGS- 21680 binding to Adenosine A2A receptor in rat brain membranes at 100 uM; assay type: cell membranes; summary of the method: as §1
[4] = target: Adenosine receptor A2a (Rattus norvegicus) (UniProt P30543); assay: Inhibition of [3H]-CGS- 21680 binding to Adenosine A2A receptor in rat brain membranes at 250 uM; assay type: cell membranes; summary of the method: as §1
[5] = target: Adenosine receptor A2a (Rattus norvegicus) (UniProt P30543); assay: Inhibition of [3H]-CGS- 21680 binding to Adenosine A2A receptor in rat brain membranes at 20 uM; assay type: cell membranes; summary of the method: as §1
[6] = target: T2, Adenosine receptor A1 (Rattus norvegicus); assay: Inhibition of [3H]PIA binding to A1 adenosine receptor in rat brain membranes at 250 uM; assay type: cell membranes; summary of the method: as §2

Chain of Adenosine receptor A2a (Rattus norvegicus) (P30543 whole entry): as above

Row | Compound | pKi (Adenosine receptor A1) | pKi (Adenosine receptor A2a) | other results
1 | Cn1c(-c2ccc(C(F)(F)F)cc2)nc2c1c(=O)[nH]c(=O)n2C | 5.43 |  | inhibition [1]: 10%
2 | Cc1nc2c(c(=O)n(C)c(=O)n2C)n1C | 5.31 | 5.12 | 
3 | CCC/C=C/c1nc2c(=O)n(C)c(=O)n(C)c2[nH]1 | 6.42 | 6.36 | 
4 | C=CCn1c(=O)c2c(nc(-c3ccccc3)n2C)n(C)c1=O | 5.05 | 4.92 | 
5 | Cn1c(-c2ccccc2)nc2c1c(=O)[nH]c(=O)n2C |  | 4.92 | 
6 | CCCn1c(=O)c2nc[nH]c2n(CCC)c1=O |  | 5.59 | 
7 | Cn1c(=O)c2c(nc(/C=C/C(=O)O)n2C)n(C)c1=O |  | 4.38 | inhibition [2]: 3%
8 | Cn1c(=O)c2c(nc(C(F)(F)F)n2C)n(C)c1=O |  | 4.54 | inhibition [2]: 8%
9 | CCCn1c(=O)c2[nH]c(-c3ccccc3)nc2n(CCC)c1=O |  | 6.85 | 
10 | Cn1c(=O)c2c(nc(-c3ccccc3)n2C)n(C)c1=O |  | 4.80 | 
11 | Cn1c(=O)c2[nH]c(Cl)nc2n(C)c1=O |  |  | inhibition [3]: 34%; inhibition [2]: 39%
12 | Cn1c(=O)c2[nH]c(-c3ccc(C(F)(F)F)cc3)nc2n(C)c1=O | 6.82 | 6.68 | 
13 | Cn1c(=O)c2c(nc(C3CCC3)n2C)n(C)c1=O | 4.52 | 4.72 | 
14 | Cn1c(-c2ccc(S(N)(=O)=O)cc2)nc2c1c(=O)[nH]c(=O)n2C |  |  | inhibition [4]: 42%; inhibition [2]: 33%
15 | CCCn1c(=O)c2nc(-c3ccc(C(F)(F)F)cc3)[nH]c2n(CCC)c1=O | 8.12 | 7.38 | 
16 | CCCn1c(=O)c2nc(C(F)(F)F)[nH]c2n(CCC)c1=O |  |  | inhibition [5]: 4.3%; inhibition [2]: 4.5%
17 | CC(C)Cn1c(=O)n(C)c(=O)c2[nH]c(Br)nc21 | 4.19 |  | inhibition [3]: 10%
18 | Cn1c(-c2ccc(S(=O)(=O)O)cc2)nc2c1c(=O)[nH]c(=O)n2C |  |  | inhibition [4]: 0%; inhibition [2]: 1.8%
19 | Cc1nc2c(=O)n(C)c(=O)n(C)c2[nH]1 | 5.06 |  | inhibition [4]: 34%
20 | Cn1c(=O)c2nc(C(F)(F)F)[nH]c2n(C)c1=O |  |  | inhibition [6]: 0%; inhibition [4]: 0%
21 | Cn1c(=O)c2c(nc(-c3ccc(C(F)(F)F)cc3)n2C)n(C)c1=O | 4.77 | 4.80 | 
22 | C=CCn1c(=O)c2c(nc(-c3ccc(S(=O)(=O)O)cc3)n2C)n(C)c1=O |  | 4.57 | inhibition [2]: 35%
23 | C=CCn1c(=O)c2c(nc(-c3ccc(C(F)(F)F)cc3)n2C)n(C)c1=O | 5.24 | 4.96 | 
24 | Cn1c(=O)c2c(nc(-c3ccc(S(=O)(=O)O)cc3)n2C)n(C)c1=O |  | 4.70 | inhibition [2]: 3.3%
25 | Cn1c(=O)c2c(nc(Br)n2C)n(C)c1=O | 4.31 | 4.92 | 

Second part, led by results:

Row | pKi (Adenosine receptor A1) | pKi (Adenosine receptor A2a) | Compound | other results
26 |  | 6.10 | CCCn1c(=O)c2[nH]c(-c3ccc(S(=O)(=O)O)cc3)nc2n(CCC)c1=O | 
27 | 4.92 | 6.21 | Cn1c(=O)c2c(nc(/C=C/C(=O)OC(C)(C)C)n2C)n(C)c1=O | 
28 |  | 5.24 | CC(C)Cn1c(=O)n(C)c(=O)c2[nH]cnc21 [ISOBUTYLMETHYLXANTHINE] | 
29 | 6.22 | 5.55 | CCCn1c(=O)c2nc(C)[nH]c2n(CCC)c1=O | 
30 |  | 5.24 | Cn1c(=O)c2[nH]c(-c3ccc(S(=O)(=O)O)cc3)nc2n(C)c1=O | 
31 |  | 6.01 | Cn1c(=O)c2[nH]c(-c3ccccc3)nc2n(C)c1=O [8-PHENYL THEOPHYLLINE] | 
32 | 6.72 | 5.55 | Cn1c(=O)c2nc(C3CCC3)[nH]c2n(C)c1=O | 
33 |  | 7.12 | CCCn1c(=O)c2nc(-c3ccc(S(N)(=O)=O)cc3)[nH]c2n(CCC)c1=O | 
34 | 6.18 | 5.11 | C=CCn1c(=O)c2c(nc(-c3ccccc3)n2CC=C)n(C)c1=O | 
35 | 5.54 | 5.38 | C=CCn1c(-c2ccc(C(F)(F)F)cc2)nc2c1c(=O)n(CCC)c(=O)n2CCC | 
36 | 4.99 |  | Cn1c(=O)c2[nH]c(Br)nc2n(C)c1=O [PAMABROM] | inhibition [3]: 36%
37 | 5.04 |  | CCC/C=C/c1nc2c(c(=O)n(C)c(=O)n2C)n1C | 
